Published values gathered from unrelated publications.
Lines come from different studies, so protocols differ.
Organism: Nakaseomyces glabratus
Effect on: microbial growth

Structure (SMILES)	technique	strain	time	notes	MIC
COc1cc(NC(C)CCCN)c2nc(C(C)(C)C)ccc2c1Oc1ccc(Cl)c(Cl)c1 (centres unmarked)	broth dilution	ATCC90030			20 µg/mL
OC(Cn1cncn1)(Cn1cncn1)c1ccc(F)cc1F	broth dilution	MY1381			8 µg/mL
CCCCCOc1c(OC)cc(NC(C)CCCNC(=O)C(N)C(C)CC)c2nc(C(C)(C)C)ccc12 (centres unmarked)	broth dilution	ATCC90030			> 20 µg/mL
Fc1ccc(C2(Cn3cncn3)CO2)c(F)c1 (centres unmarked)	broth dilution	ATCC2001	48 h		> 31.3 µg/mL
OC(Cn1cncn1)(Cn1cncn1)c1ccc(F)cc1F				clinical isolate	4 µg/mL
OC(CNCCN1CCOCC1)(Cn1cncn1)c1ccc(F)cc1F (centres unmarked)	broth dilution	ATCC2001	48 h		31.3 µg/mL
C[C@@H]1[C@H](O)[C@@H](C)/C=C/C=C/C=C/C=C/C=C/C=C/C=C/[C@H](O[C@@H]2O[C@H](C)[C@@H](O)[C@H](N)[C@@H]2O)C[C@@H]2O[C@](O)(C[C@@H](O)C[C@@H](O)[C@H](O)CC[C@@H](O)C[C@@H](O)CC(=O)O[C@H]1C)C[C@H](O)[C@H]2C(=O)O	broth dilution	ATCC90030			0.63 µg/mL
C[C@@H]1[C@H](O)[C@@H](C)/C=C/C=C/C=C/C=C/C=C/C=C/C=C/[C@H](O[C@@H]2O[C@H](C)[C@@H](O)[C@H](N)[C@@H]2O)C[C@@H]2O[C@](O)(C[C@@H](O)C[C@@H](O)[C@H](O)CC[C@@H](O)C[C@@H](O)CC(=O)O[C@H]1C)C[C@H](O)[C@H]2C(=O)O	broth dilution				1.25 µg/mL
COc1cc(-c2ccc(C(C)(C)C)cc2)cc(C(C)C#Cc2c(C)nc(N)nc2N)c1 (centres unmarked)	resazurin				207 µg/mL
CCCCCCCCCCCCCCN1CCNCC1	broth dilution	ATCC2001	48 h		0.975 µg/mL
CCC(C#Cc1c(C)nc(N)nc1N)c1cc(OC)c(OC)c(OC)c1 (centres unmarked)	resazurin				89 µg/mL
CCCCCCCCOc1c(OC)cc(NC(C)CCCNC(=O)C2CCCN2)c2nc(C(C)(C)C)ccc12 (centres unmarked)	broth dilution	ATCC90030			20 µg/mL
CCCCCCCCCCN1CCNCC1	broth dilution	ATCC2001	48 h		7.8 µg/mL
C[C@@H]1[C@H](O)[C@@H](C)/C=C/C=C/C=C/C=C/C=C/C=C/C=C/[C@H](O[C@@H]2O[C@H](C)[C@@H](O)[C@H](N)[C@@H]2O)C[C@@H]2O[C@](O)(C[C@@H](O)C[C@@H](O)[C@H](O)CC[C@@H](O)C[C@@H](O)CC(=O)O[C@H]1C)C[C@H](O)[C@H]2C(=O)O		ATCC90030			0.68 µM
